Measured values reported in ChEMBL document CHEMBL4513216, “Probing the Open Global Health Chemical Diversity Library for Multistage-Active Starting Points for Next-Generation Antimalarials” (ACS Infect Dis, 2020).

Assay: Toxicity liver stage against HepG2, at 10uM
Format: cell-based
Set-up: test concentration 10 uM, cell line HepG2-A16-CD81EGFP
Conditions: human, HepG2-A16-CD81EGFP cells; read-out: INHIBITION
How it was run: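 Uninfected HepG2-A16-CD81EGFP cells, 3 × 10^3 per well, 1536-well, plated on prespotted compound at 10 μM final, parasite-free screening media added to match infected plates; puromycin 10 μM positive, DMSO 0.5% negative; run in parallel with 48 h PbLuc assay at 37 °C, 5% CO2; viability by CellTiter-Glo luminescence, normalized to controls.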

Going from `O=C(O)C1(Oc2ccccc2F)CCN(C/C=C/c2ccco2)CC1` to `Cc1ccc(OC2(C(=O)O)CCN(C/C=C/c3ccco3)CC2)cc1`, the cytotoxicity at 10 µM falls from -6.49% to -14.4%.

First: CC(=O)c1ccc(-n2c(C)cn(CCC#N)c2=O)cc1
Second: Cc1cccc(NC(=O)Cc2cnc3n(C)c(=O)[nH]c(=O)n23)c1
The cytotoxicity at 10 µM of the first is higher: 19.3% for the first, -5.17% for the second.

First: COCCC(=O)N1CCn2cc(CN3CCN(C)CC3)nc2C1
Second: Cc1ccc(CN2CC[C@H]3CO[C@H](CN4CCN(C)CC4)[C@H]3C2)o1
The cytotoxicity at 10 µM of the first is higher: -3.13% for the first, -118% for the second.

Going from `COCCCN1CC2(CCCN(c3ncc4nc[nH]c4n3)C2)CCC1=O` (stereo not drawn) to `COCCN1CCN(c2ccc(C)nn2)Cc2cccnc21`, the cytotoxicity at 10 µM rises from -5.64% to -3.68%.

First: CC1=C(CCN2CC[C@@H](N3CCC(O)CC3)[C@H](O)C2)C(C)(C)CCC1
Second: Cc1ccc(C(=O)N2C[C@H]3CC[C@@H](C2)N(CC2CCC2)C3)s1
The cytotoxicity at 10 µM of the first is lower: -4.42% for the first, -4.2% for the second.

Going from `CC(C)c1nccn1-c1nccnc1C1CCCN1Cc1cccnc1` (stereo not drawn) to `Cn1cc(C2CCCN2C(=O)c2cnc(-c3ccccn3)s2)cn1` (stereo not drawn), the cytotoxicity at 10 µM falls from 7.77% to -8.1%.

Going from `Cc1cccc(C(=O)N2CCn3cnc(COCC4CC4)c3C2)n1` to `CC1c2ncc(COCC3CCOCC3)n2CCN1C(=O)c1ccco1` (stereo not drawn), the cytotoxicity at 10 µM falls from 6.85% to -0.882%.

Compared with `Cn1cnnc1-c1ccnc(NCc2ccc3c(c2)OCCO3)c1`, `CN(C(=O)Cc1ccc2c(c1)OCCO2)C1CCCC1` is higher in cytotoxicity at 10 µM: -11% for the first, 9.66% for the second.

`COc1nn(C)cc1C(=O)NCC1(O)CCc2ccccc2C1` (stereo not drawn) and `CC(C)CNC(=O)Cn1cc(C(N)=O)c(-c2ccccc2)n1` are the same in cytotoxicity at 10 µM: -6.98% for the first, -6.98% for the second.

First: CCN(C(=O)CN(Cc1cccc(O)c1)C1CCC(O)CC1)C1CC1 (stereo not drawn)
Second: CSc1cccc(CN(C)C(=O)c2ccc(C3CCCNC3)cc2)c1 (stereo not drawn)
The cytotoxicity at 10 µM of the first is higher: 1.31% for the first, -3.07% for the second.

Compared with `COc1cc(CNCc2c(C)nn(C)c2N(C)C)ccc1OCCO`, `CCCn1nnnc1COc1ccc(C(=O)OC)cc1OC` is higher in cytotoxicity at 10 µM: -7.59% for the first, -1.9% for the second.

Going from `CCN(Cc1nc2c(cnn2C)c(=O)[nH]1)Cc1ccccc1C` to `CCOCCCn1c(NC(=O)c2cc(C)no2)nc2ccccc21`, the cytotoxicity at 10 µM rises from -10.2% to -5.69%.

Going from `CC(c1ccc(F)cc1F)N1CCN(CCC(=O)O)CC1` (stereo not drawn) to `CCc1noc(C(C)N2CCN(Cc3cnc(C)cn3)CC2)n1` (stereo not drawn), the cytotoxicity at 10 µM falls from -3.6% to -8.54%.

First: Cn1nc(C2CCNCC2)c2c(C(=O)NC3CC3)cc(C3CC3)nc21
Second: O=C(NC1CC1)c1cn(C2CCN(c3cc(C4CC4)ncn3)CC2)nn1
The cytotoxicity at 10 µM of the first is lower: 16.2% for the first, 27.8% for the second.

Compared with `O=C(c1ccsc1)N1CCc2c(CNc3ncccn3)n[nH]c2C1`, `CCc1ccc(C(=O)NCCNc2ncccn2)cc1` is higher in cytotoxicity at 10 µM: -16.7% for the first, 0.364% for the second.

Going from `CN(CCC#N)C(=O)CN1CCCC1c1cccs1` (stereo not drawn) to `CC(CNC(=O)N1CCSCC1)Cc1cccs1` (stereo not drawn), the cytotoxicity at 10 µM rises from -8.83% to -8.63%.

First: c1cnnc(N2CCCC2CNCc2cscn2)c1 (stereo not drawn)
Second: CNc1cc(N2CCCC2CNCc2cscn2)ncn1 (stereo not drawn)
The cytotoxicity at 10 µM of the first is lower: -5.78% for the first, -0.426% for the second.

First: Cc1cccc(C(C)(C)CNC(=O)CCSc2nnnn2C)c1
Second: Cc1ccc(C)c(OCc2nnc(SCC3CCCN(C)C3)o2)c1 (stereo not drawn)
The cytotoxicity at 10 µM of the first is lower: -1.09% for the first, 5.24% for the second.

Compared with `O=C1NCC2(CCCN(Cc3ccncc3)C2)Oc2ccccc21` (stereo not drawn), `O=C1NCC[C@]12CN(Cc1nccs1)C[C@H]2c1ccccc1` is higher in cytotoxicity at 10 µM: -13.8% for the first, 11% for the second.

Compared with `O=C(Cn1cc(I)cn1)N1CCCC1`, `N#Cc1ccccc1N1CCCN(C(=O)CCc2nccs2)CC1` is lower in cytotoxicity at 10 µM: -0.653% for the first, -2.12% for the second.

Compared with `CC(C)CCc1nc(CN2CCOC(Cn3cncn3)C2)cs1` (stereo not drawn), `Cc1cccc(CN2C[C@H]3OC(=O)N(CCCN4CCOCC4)[C@H]3C2)n1` is lower in cytotoxicity at 10 µM: -6.06% for the first, -6.85% for the second.

Going from `O=S1(=O)N(c2ccccc2)C[C@@H](O)[C@]12CCNC2` to `c1ccc(-c2cnc3n2CCNC32CCNCC2)cc1`, the cytotoxicity at 10 µM falls from 2.63% to -2.2%.

First: COc1ncc(C(=O)NCc2ccc(Br)cc2)cn1
Second: NCc1cn(-c2ccccc2C(=O)NCc2ccccc2)cn1
The cytotoxicity at 10 µM of the first is higher: 48.6% for the first, 3.32% for the second.

First: OC(CN(Cc1ccccc1)Cc1cccnc1)c1ccco1 (stereo not drawn)
Second: CN(Cc1cnccn1)CC1CCOc2ccccc2C1 (stereo not drawn)
The cytotoxicity at 10 µM of the first is higher: -0.408% for the first, -3.75% for the second.

Compared with `CN(C)CCN1CC(C(=O)NCc2cn3cccnc3n2)CC1=O` (stereo not drawn), `CN(C)CCn1ccc2cc(NC(=O)NCc3ncnn3C)ccc21` is lower in cytotoxicity at 10 µM: -4.29% for the first, -6.52% for the second.

First: O=C(NCCNC(=O)c1scnc1Cl)c1ccoc1
Second: Cc1cc(CNC(=O)c2ccc(F)c(COCC3CC3)c2)no1
The cytotoxicity at 10 µM of the first is lower: -7.91% for the first, -0.429% for the second.

Going from `CCN(CC)CC(=O)N1CCCC1Cn1cccn1` (stereo not drawn) to `COc1c(C2CCCN2C(=O)c2nccnc2N)c(C)nn1C` (stereo not drawn), the cytotoxicity at 10 µM falls from -3.08% to -5.55%.

First: Cc1noc(C)c1CN1CCC(c2ccnn2CCO)CC1
Second: COCc1c(C(=O)N2CCCC(C(=O)c3nccn3C)C2)noc1C (stereo not drawn)
The cytotoxicity at 10 µM of the first is lower: -9.73% for the first, 15.8% for the second.

First: COc1ccccc1C(=O)N1CC(=O)N(C2CCCCC2)CC(O)C1 (stereo not drawn)
Second: COc1ccccc1CC1CCCN(CC(N)=O)C1 (stereo not drawn)
The cytotoxicity at 10 µM of the first is lower: -3.09% for the first, 5.68% for the second.

Going from `COc1ccc(C[C@H]2CN(C(=O)c3cc(C)no3)CC[C@H]2OC)cc1` to `COc1ccc(-c2nnsc2C(=O)N2CCN(C(C)=O)CC2)cc1`, the cytotoxicity at 10 µM falls from 6% to -0.145%.

Compared with `CC(C)CCNc1c(C#N)c2c(c3nncn13)CN(C)CC2`, `CN1CCc2c(C#N)c(NCCN3CCOCC3)n3cnnc3c2C1` is lower in cytotoxicity at 10 µM: 9.26% for the first, -2.84% for the second.

Compared with `O=C(Nc1cc(-c2cccnc2)no1)C1CCCCC1`, `Cc1cc(C)nc(N2CCC(C(=O)Nc3ccc(C(C)C)cc3)CC2)n1` is lower in cytotoxicity at 10 µM: 0.171% for the first, -3.02% for the second.

First: CCCn1nccc1NC(=O)CN1CCc2c(nc(C(C)C)n2C)C1
Second: Cn1nc(COc2cncnc2)c2c1CCN(Cc1ccccn1)C2
The cytotoxicity at 10 µM of the first is lower: 4.02% for the first, 9.67% for the second.

First: C[C@@H](O)CNc1c(NCc2ccco2)c(=O)c1=O
Second: Cc1ccc(NC(=O)CCC2CC2)cc1N1CCOC1=O
The cytotoxicity at 10 µM of the first is lower: -7.58% for the first, 3.86% for the second.

Going from `Cc1ncc(C(=O)N2CCCC(C(=O)CCc3ccccc3)C2)s1` (stereo not drawn) to `CC(C)[C@H](NC(=O)N1CCC(Cc2ccccc2)CC1)C(=O)O`, the cytotoxicity at 10 µM falls from 19.4% to -7.44%.

Going from `O=C(C1=CCCC1)N1C[C@@H]2COC[C@]2(COc2ncccc2F)C1` to `Fc1ccc(CN2C[C@@H](OCc3ccccn3)[C@H]3COC[C@H]32)cc1`, the cytotoxicity at 10 µM rises from -99.3% to -98.9%.

Compared with `Cc1ncoc1C(=O)N1CCn2c(COc3cccnc3)cnc2C1C` (stereo not drawn), `CC(=O)N1CCC(Cc2nccnc2-c2c(C)n[nH]c2C)C1` (stereo not drawn) is higher in cytotoxicity at 10 µM: -8.93% for the first, 10.7% for the second.

Going from `CN(C)CCOCc1cncc2c1CCN(C(=O)C1CCOCC1)C2` to `CN1CCCC(c2cncc(-c3cccc(C(F)(F)F)c3)n2)C1` (stereo not drawn), the cytotoxicity at 10 µM rises from -1.87% to 8.92%.

Compared with `CC(C)(C)C1CCC(O)(CNC(=O)CCS(C)(=O)=O)CC1` (stereo not drawn), `O=C(O)c1cn(CC2CCCN(c3nc4ccccc4s3)C2)nn1` (stereo not drawn) is lower in cytotoxicity at 10 µM: 6.51% for the first, -12.2% for the second.

First: Cc1nc2cc(=O)[nH]n2c(C)c1CC(=O)Nc1cnn(C)c1
Second: Cc1noc(-c2cnc(NCC3CCCO3)nc2-c2ccco2)c1C (stereo not drawn)
The cytotoxicity at 10 µM of the first is lower: 4.58% for the first, 7.74% for the second.

First: CCn1ccnc1CN(C)c1cc(N(C)C)ncn1
Second: Cc1cc(CN(C)C(C(=O)O)c2cccc(C(F)(F)F)c2)on1 (stereo not drawn)
The cytotoxicity at 10 µM of the first is lower: -42.1% for the first, -6.33% for the second.

For `c1ccc2sc(N3CCN(c4ncnc5c4CCC5)CC3)nc2c1`, the cytotoxicity at 10 µM was 56.7%.
